In ChEMBL document CHEMBL1667749, “Design & synthesis of N'-[substituted] pyridine-4-carbohydrazides as potential anticonvulsant agents” (Eur J Med Chem, 2011):
Activity calls are given as the source filed them. The calls are words filed in the database; no cut-off is given here.

Columns and labels:
Rattus norvegicus [1] = test: Acute toxicity in Sprague-Dawley rat assessed as motor impairment at 100 mg/kg, ip after 4 hrs; format: organism-based; parameters: dose 100 mg/kg, route intraperitoneal; conditions: in vivo
Outline: (§1)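 Male albino Sprague Dawley rats, two per dose, given test compound i.p. as a suspension in 0.5% methyl cellulose. Behaviour was closely observed and recorded over 4 h to detect acute motor impairment. Values are scored as animals toxic over animals tested at each time point.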

Rattus norvegicus [2] = test: Acute toxicity in Sprague-Dawley rat assessed as motor impairment at 100 mg/kg, ip after 2 hrs; format: organism-based; parameters: dose 100 mg/kg, route intraperitoneal; conditions: in vivo; outline: as §1
Rattus norvegicus [3] = test: Acute toxicity in Sprague-Dawley rat assessed as motor impairment at 100 mg/kg, ip after 1 hr; format: organism-based; parameters: dose 100 mg/kg, route intraperitoneal; conditions: in vivo; outline: as §1
Rattus norvegicus [4] = test: Acute toxicity in Sprague-Dawley rat assessed as motor impairment at 100 mg/kg, ip after 0.5 hrs; format: organism-based; parameters: dose 100 mg/kg, route intraperitoneal; conditions: in vivo; outline: as §1
Rattus norvegicus [5] = test: Acute toxicity in Sprague-Dawley rat assessed as motor impairment at 100 mg/kg, ip after 0.25 hrs; format: organism-based; parameters: dose 100 mg/kg, route intraperitoneal; conditions: in vivo; outline: as §1
Mus musculus [6] = species: Mus musculus; test: Protective index, ratio of TD50 for albino CF-1 mouse to ED50 for albino CF-1 mouse assessed as protection against 6 Hz psychomotor seizure; format: functional
Outline: (§2)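 Protection index = TD50 (rotorod, mice, i.p.) divided by ED50 from MES or 6 Hz test, each at its time of peak effect.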

Mus musculus [7] = species: Mus musculus; test: Protective index, ratio of TD50 for albino CF-1 mouse to ED50 for albino CF-1 mouse assessed as protection against maximal electroshock-induced seizures; format: functional; outline: as §2
Mus musculus [8] = test: Anticonvulsant activity in ip dosed albino CF-1 mouse assessed as protection against 6 Hz psychomotor seizure after 0.25 hrs by minimal clonic seizure test; format: functional; conditions: albino CF-1, ip
Outline: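 Quantitative 6 Hz test in male CF-1 mice dosed i.p.; 32 mA for 3 s via corneal electrodes at time of peak effect; ED50 with 95% confidence interval, slope and standard error reported.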

[9] = Neurotoxicity in ip dosed albino CF-1 mouse assessed as motor impairment after 8 hrs by rotarod test; format: toxicity, organism-based; conditions: in vivo, read-out: ID50
Mus musculus [10] = test: Anticonvulsant activity in ipp dosed albino CF-1 mouse assessed as protection against subcutaneous metrazol-induced seizures after 1 hr; format: functional; conditions: albino CF-1, sc
Mus musculus [11] = test: Anticonvulsant activity in ip dosed albino CF-1 mouse assessed as protection against maximal electroshock-induced seizures after 1 hr; format: functional; conditions: albino CF-1, ip
Mus musculus [12] = test: Anticonvulsant activity in albino CF-1 mouse assessed as protection against 6 Hz psychomotor seizure at 100 mg/kg, ip after 4 hrs by minimal clonic seizure test; format: functional, organism-based; parameters: dose 100 mg/kg
Outline: (§3)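 Male CF-1 mice (18–25 g), i.p. 100 mg/kg in 0.5% methyl cellulose suspension; 6 Hz corneal stimulation, 32 mA for 3 s, four mice per time point. Protected if no minimal clonic phase with stereotyped automatistic behaviour.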

Mus musculus [13] = test: Anticonvulsant activity in albino CF-1 mouse assessed as protection against 6 Hz psychomotor seizure at 100 mg/kg, ip after 2 hrs by minimal clonic seizure test; format: functional; outline: as §3
Mus musculus [14] = test: Anticonvulsant activity in albino CF-1 mouse assessed as protection against 6 Hz psychomotor seizure at 100 mg/kg, ip after 1 hr by minimal clonic seizure test; format: functional; conditions: route intraperitoneal; outline: as §3
Mus musculus [15] = test: Anticonvulsant activity in albino CF-1 mouse assessed as protection against 6 Hz psychomotor seizure at 100 mg/kg, ip after 0.5 hrs by minimal clonic seizure test; format: functional; outline: as §3
Mus musculus [16] = test: Anticonvulsant activity in albino CF-1 mouse assessed as protection against 6 Hz psychomotor seizure at 100 mg/kg, ip after 0.25 hrs by minimal clonic seizure test; format: functional; conditions: route intraperitoneal; outline: as §3
Mus musculus [17] = test: Anticonvulsant activity in albino CF-1 mouse assessed as protection against maximal electroshock-induced seizures at 300 mg/kg, ip after 0.5 hrs; format: functional, organism-based; parameters: dose 300 mg/kg
Outline: (§4)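 Male CF-1 mice (18–25 g), i.p. in 0.5% methyl cellulose at 30, 100 and 300 mg/kg; MES: 60 Hz, 50 mA, 0.2 s through tetracaine-primed corneal electrodes; protection = abolished hind limb tonic extension. Value given as minimum dose active in half or more of mice.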

Mus musculus [18] = test: Anticonvulsant activity in ip dosed albino CF-1 mouse assessed as dose required to protect against maximal electroshock-induced seizures after 2 hrs; format: functional; outline: as §4
Mus musculus [19] = test: Anticonvulsant activity in ip dosed albino CF-1 mouse assessed as dose required to protect against maximal electroshock-induced seizures after 4 hrs; format: functional; outline: as §4
Mus musculus [20] = test: Anticonvulsant activity in albino CF-1 mouse assessed as protection against subcutaneous metrazol-induced seizures at 300 mg/kg, ip after 0.5 hrs; format: functional, organism-based; parameters: dose 300 mg/kg
Outline: (§5)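 Male CF-1 mice, i.p. at 30, 100, 300 mg/kg in 0.5% methyl cellulose; metrazol dose convulsing 97% of animals injected s.c. in midline neck fold, mice isolated and watched 30 min; protected if no 3–5 s clonic spasm episode of limbs, jaws or vibrissae.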

Mus musculus [21] = test: Anticonvulsant activity in albino CF-1 mouse assessed as protection against subcutaneous metrazol-induced seizures at 300 mg/kg, ip after 4 hrs; format: functional, organism-based; parameters: dose 300 mg/kg; outline: as §5
Mus musculus [22] = test: Neurotoxicity in albino CF-1 mouse assessed as motor impairment at 300 mg/kg, ip after 0.5 hrs by rotarod test; format: toxicity, organism-based; parameters: dose 300 mg/kg, route intraperitoneal; conditions: in vivo
Outline: (§6)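 Minimal motor impairment in male CF-1 mice by rotorod after i.p. dosing; toxic if animal falls off rotating rod 3 times within 1 min. Screen doses 30, 100, 300 mg/kg; quantitative TD50 (95% confidence interval) determined at time of peak effect.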

Mus musculus [23] = test: Neurotoxicity in albino CF-1 mouse assessed as motor impairment at 300 mg/kg, ip after 4 hrs by rotarod test; format: toxicity, organism-based; parameters: dose 300 mg/kg, route intraperitoneal; conditions: in vivo; outline: as §6
Rattus norvegicus [24] = test: Anticonvulsant activity in Sprague-Dawley rat assessed as protection against maximal electroshock-induced seizures at 30 mg/kg, po after 0.25 hrs; format: functional, organism-based; parameters: dose 30 mg/kg
Outline: (§7)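 Male Sprague Dawley rats (100–150 g; 115–150 g in text), compound suspended in 0.5% methyl cellulose, given orally; MES challenge: 60 Hz alternating current, 150 mA, 0.2 s via corneal electrodes primed with 0.5% tetracaine HCl electrolyte. Protection = abolition of hind limb tonic extension; four rats per time point, scored as number protected.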

Rattus norvegicus [25] = test: Anticonvulsant activity in Sprague-Dawley rat assessed as protection against maximal electroshock-induced seizures at 30 mg/kg, po after 0.5 hrs; format: functional, organism-based; parameters: dose 30 mg/kg; outline: as §7
Rattus norvegicus [26] = test: Anticonvulsant activity in Sprague-Dawley rat assessed as protection against maximal electroshock-induced seizures at 30 mg/kg, po after 1 hr; format: functional, organism-based; parameters: dose 30 mg/kg; outline: as §7
Rattus norvegicus [27] = test: Anticonvulsant activity in Sprague-Dawley rat assessed as protection against maximal electroshock-induced seizures at 30 mg/kg, po after 4 hrs; format: functional, organism-based; parameters: dose 30 mg/kg; outline: as §7
Rattus norvegicus [28] = test: Neurotoxicity in Sprague-Dawley rat assessed as motor impairment at 30 mg/kg, po after 0.25 hrs by rotarod test; format: toxicity, organism-based; parameters: dose 30 mg/kg, route oral; conditions: in vivo
Rattus norvegicus [29] = test: Neurotoxicity in Sprague-Dawley rat assessed as motor impairment at 30 mg/kg, po after 0.5 hrs by rotarod test; format: toxicity, organism-based; parameters: dose 30 mg/kg, route oral; conditions: in vivo
Rattus norvegicus [30] = test: Neurotoxicity in Sprague-Dawley rat assessed as motor impairment at 30 mg/kg, po after 1 hr by rotarod test; format: toxicity, organism-based; parameters: dose 30 mg/kg, route oral; conditions: in vivo
Rattus norvegicus [31] = test: Neurotoxicity in Sprague-Dawley rat assessed as motor impairment at 30 mg/kg, po after 2 hrs by rotarod test; format: toxicity, organism-based; parameters: dose 30 mg/kg, route oral; conditions: in vivo
Rattus norvegicus [32] = test: Neurotoxicity in Sprague-Dawley rat assessed as motor impairment at 30 mg/kg, po after 4 hrs by rotarod test; format: toxicity, organism-based; parameters: dose 30 mg/kg, route oral; conditions: in vivo
Rattus norvegicus [33] = test: Anticonvulsant activity in Sprague-Dawley rat assessed as protection against maximal electroshock-induced seizures at 30 mg/kg, po after 2 hrs; format: functional; outline: as §7
Rattus norvegicus [34] = test: Anticonvulsant activity in Sprague-Dawley rat assessed as protection against pilocarpine-induced status epilepticus at 200 mg/kg, ip; format: functional, organism-based; parameters: dose 200 mg/kg
Outline: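 Male albino Sprague Dawley rats (150–180 g) dosed i.p., then challenged with pilocarpine; qualitative screen scored as protection or no protection, seizure severity graded on the Racine scale; N/F and deaths recorded, time taken post first Stage III seizure.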

Rattus norvegicus [35] = test: Toxicity in Sprague-Dawley rat assessed as change in body weight at 200 mg/kg, ip measured after 24 hrs of clonus of one of the fore limbs seizure stage in protected rat; format: organism-based; parameters: dose 200 mg/kg, route intraperitoneal; conditions: in vivo
Outline: (§8)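 Male Sprague Dawley rats (150–180 g) dosed i.p. then challenged with pilocarpine; body weight change measured 24 h after first Stage III seizure, split by protected and non-protected rats, given ± S.E.M.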

Rattus norvegicus [36] = test: Toxicity in Sprague-Dawley rat assessed as change in body weight at 200 mg/kg, ip measured after 24 hrs of clonus of one of the fore limbs seizure stage in non-protected rat; format: organism-based; parameters: dose 200 mg/kg, route intraperitoneal; conditions: in vivo; outline: as §8
[37] = Octanol-phosphate buffer partition coefficient, log P of the compound at 5 mg, after 24 hrs by UV spectroscopic analysis; format: physicochemical
Outline: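 5 mg compound added to 10 mL octanol plus 10 mL phosphate buffer in stoppered tube, mechanically shaken 24 h at room temperature, then left in separating funnel 6 h to equilibrate.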

Rattus norvegicus [38] = test: Acute toxicity in Sprague-Dawley rat assessed as motor impairment at 300 mg/kg, ip after 0.25 hrs; format: organism-based; parameters: dose 300 mg/kg, route intraperitoneal; conditions: in vivo; outline: as §1
Rattus norvegicus [39] = test: Acute toxicity in Sprague-Dawley rat assessed as motor impairment at 300 mg/kg, ip after 0.5 hrs; format: organism-based; parameters: dose 300 mg/kg, route intraperitoneal; conditions: in vivo; outline: as §1
Rattus norvegicus [40] = test: Acute toxicity in Sprague-Dawley rat assessed as motor impairment at 300 mg/kg, ip after 1 hr; format: organism-based; parameters: dose 300 mg/kg, route intraperitoneal; conditions: in vivo; outline: as §1

O=C(N/N=C\c1ccc(Oc2ccc(F)cc2)cc1)c1ccncc1
Activity (Rattus norvegicus [1]): Non-toxic
Activity (Rattus norvegicus [2]): Non-toxic
Activity (Rattus norvegicus [3]): Non-toxic
Activity (Rattus norvegicus [4]): Non-toxic
Activity (Rattus norvegicus [5]): Non-toxic
PI (Mus musculus [6]): 6.44
PI (Mus musculus [7]): 2.67
ED50 (Mus musculus [8]): 53.3 mg/kg
TD50 at 8 h [9]: 344 mg/kg
ED50 (Mus musculus [10]): > 250 mg/kg
ED50 (Mus musculus [11]): 128 mg/kg
Activity (Mus musculus [12]): inactive
Activity (Mus musculus [13]): inactive
Activity (Mus musculus [14]): 50%
Activity (Mus musculus [15]): Active
Activity (Mus musculus [16]): 75%
Activity (Mus musculus [17]): inactive
Activity (Mus musculus [18]): 100 mg/kg
Activity (Mus musculus [19]): 300 mg/kg
Activity (Mus musculus [20]): inactive
Activity (Mus musculus [21]): inactive
Activity (Mus musculus [22]): Non-toxic
Activity (Mus musculus [23]): Non-toxic
Activity (Rattus norvegicus [24]): inactive
Activity (Rattus norvegicus [25]): inactive
Activity (Rattus norvegicus [26]): inactive
Activity (Rattus norvegicus [27]): inactive
Activity (Rattus norvegicus [28]): Non-toxic
Activity (Rattus norvegicus [29]): Non-toxic
Activity (Rattus norvegicus [30]): Non-toxic
Activity (Rattus norvegicus [31]): Non-toxic
Activity (Rattus norvegicus [32]): Non-toxic
Activity (Rattus norvegicus [33]): 25%
Activity (Rattus norvegicus [34]): inactive
Activity (Rattus norvegicus [35]): Non-toxic
Activity (Rattus norvegicus [36]): 24.2 g
logP at 24 h [37]: 3.5
Activity (Rattus norvegicus [38]): Toxic
Activity (Rattus norvegicus [39]): Toxic
Activity (Rattus norvegicus [40]): Toxic
